The values that follow come from ChEMBL document CHEMBL1177716, “Kinesin spindle protein (KSP) inhibitors with 2,3-fused indole scaffolds” (J Med Chem, 2010).

Calls of active or inactive are those of the source. No cut-off for these calls is given here. Some results are limits rather than exact numbers.

Assay [1] relates to HeLa. Description: Cytotoxicity against human HeLa cells at 60 uM after 48 hrs […]. The format is functional.
Assay [2] deals with HeLa. The assay is described as follows: Cytotoxicity against human HeLa cells after 48 hrs […]. The class given is functional, cell-based. The settings on record: for IC50: Homo sapiens, HeLa, 48 h.
The target of assay [3] is T1, Kinesin-like protein KIF11 (Homo sapiens, UniProt P52732).
T1 sequence (P52732 whole entry): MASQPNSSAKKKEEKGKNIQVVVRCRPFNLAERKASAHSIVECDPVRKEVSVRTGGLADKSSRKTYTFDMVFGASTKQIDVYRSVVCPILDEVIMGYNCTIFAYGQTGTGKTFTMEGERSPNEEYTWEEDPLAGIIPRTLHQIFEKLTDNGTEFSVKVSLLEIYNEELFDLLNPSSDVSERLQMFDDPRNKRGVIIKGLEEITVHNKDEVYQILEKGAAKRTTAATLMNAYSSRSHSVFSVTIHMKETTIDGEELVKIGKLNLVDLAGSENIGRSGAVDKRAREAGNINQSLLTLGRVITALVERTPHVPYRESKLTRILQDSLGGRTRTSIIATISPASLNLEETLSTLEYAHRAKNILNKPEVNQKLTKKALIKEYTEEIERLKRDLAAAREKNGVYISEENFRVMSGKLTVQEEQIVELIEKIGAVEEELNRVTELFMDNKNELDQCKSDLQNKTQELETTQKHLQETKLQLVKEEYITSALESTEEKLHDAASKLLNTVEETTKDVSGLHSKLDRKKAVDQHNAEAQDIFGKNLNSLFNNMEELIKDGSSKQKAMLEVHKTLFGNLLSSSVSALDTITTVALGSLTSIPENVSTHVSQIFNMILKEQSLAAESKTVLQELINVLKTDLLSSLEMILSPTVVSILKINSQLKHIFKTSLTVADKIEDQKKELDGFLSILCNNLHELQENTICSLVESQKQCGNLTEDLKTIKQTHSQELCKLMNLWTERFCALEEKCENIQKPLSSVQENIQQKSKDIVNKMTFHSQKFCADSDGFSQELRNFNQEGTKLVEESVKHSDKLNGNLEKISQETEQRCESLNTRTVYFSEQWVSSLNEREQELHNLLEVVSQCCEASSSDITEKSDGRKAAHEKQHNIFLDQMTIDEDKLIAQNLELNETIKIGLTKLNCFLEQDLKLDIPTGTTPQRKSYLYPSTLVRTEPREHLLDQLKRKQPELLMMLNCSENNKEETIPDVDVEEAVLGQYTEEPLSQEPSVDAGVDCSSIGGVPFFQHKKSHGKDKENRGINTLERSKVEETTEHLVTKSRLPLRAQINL
The assay is described as follows: Inhibition of human C-terminally His6-tagged microtubule-activated KSP motor domain ATPase activity after 30 mins by luciferase-derived luminescence assay.

For assay [4], the species on record is Sus scrofa. The assay is described as follows: Inhibition of pig brain topoisomerase 1-mediated supercoiled DNA relaxation after 20 mins by agarose gel electrophoresis analysis. The procedure, abridged: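 Supercoiled DNA was incubated with topo I, with or without test compound. Gel lanes included supercoiled DNA alone, DNA plus enzyme without compound, and DNA plus enzyme with camptothecin as the reference inhibitor.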

For assay [5], the species on record is Sus scrofa. The assay is described as follows: Inhibition of pig brain topoisomerase 2-mediated supercoiled DNA relaxation after 20 mins by agarose gel electrophoresis analysis. Summed up: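 Supercoiled DNA was incubated with topo II, with or without test compound. Gel lanes included supercoiled DNA alone, DNA plus enzyme without compound, and DNA plus enzyme with AMSA as the reference inhibitor.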

The subject of assay [6] is HeLa. The assay is described as follows: Cell cycle arrest in human HeLa cells assessed as accumulation at M phase at 36 uM after 20 hrs by DAPI staining relative to taxol. The settings on record: in the assay text read “at 32 uM” for “at 36 uM”. The format is functional. Summed up:
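HeLa cells were exposed to compound for 20 h and scored for M-phase arrest. Mitotic index was expressed as a percentage of the induction given by 0.1 μM taxol.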

Assay [7] relates to HeLa. Description: Cell cycle arrest in human HeLa cells assessed as accumulation at G2/M phase with incomplete chromosome condensation at 36 uM after 20 hrs by DAPI staining. The class given is functional, cell-based.

Broadly, the inhibition is how much of the control response was suppressed. Usually IC50 stands for the concentration at which inhibition is half-maximal. Read a low IC50 as greater potency. The molecule `CC(C)(C)Oc1ccc2c(c1)[nH]c1ccccc12` had an inhibition at 60 µM in the assay on HeLa [1] below 50%. Also, in the assay with HeLa [2], the “inhibition (INH)” value is below 50%. Moreover, the IC50 in assay [3] turned out to be 3.2 µM.

For the molecule `CC(C)c1ccc2c(c1)[nH]c1ccccc12`, the IC50 (with HeLa [2]; in assay [3]) was 1.5 µM throughout.

`CCCCN1C(=O)[C@@H]2Cc3c([nH]c4ccccc34)[C@@H](c3cccc(O)c3)N2C1=O`: the IC50 with HeLa [2] amounted to 8.6 µM; in assay [3] it was 7.1 µM.

The molecule `Cc1ccc2c(c1)[nH]c1ccccc12` returned an inhibition at 60 µM with HeLa [1] below 50%. In addition, the concentration for half-maximal inhibition (IC50) in assay [3] was 22 µM.

Take `c1ccc2c(c1)[nH]c1c3c(ccc12)CCCC3`: the IC50 in the assay with HeLa [2] is 30 µM; in assay [3] it was 1.6 µM.

Consider `c1ccc2c(c1)[nH]c1cc3c(cc12)CCCC3`, for which the inhibition at 60 µM in the assay on HeLa [1] is below 50%. The same molecule came in with an IC50 in assay [3] of 25 µM.

In turn, `Cc1cccc2c1[nH]c1ccccc12` registered an inhibition at 60 µM in the assay with HeLa [1] below 50%. Also, in assay [3], the IC50 is 23 µM.

The molecule `FC(F)(F)c1cccc2c1[nH]c1ccccc12` displayed an inhibition at 60 µM with HeLa [1] below 50%. Besides, in assay [3], 3.3 µM corresponded to half-maximal inhibition (IC50).

Regarding `CC(=O)c1ccc2[nH]c3cc(C)ccc3c2c1`, the IC50 was 51 µM in the assay on HeLa [2] and 1.6 µM in assay [3].

For the molecule `COC(=O)c1ccc2c(c1)[nH]c1ccccc12`, the inhibition at 60 µM in the assay with HeLa [1] was below 50%. Further, half-maximal inhibition in assay [3] (IC50) was put at 11 µM.

Take `COc1ccc2c(c1)[nH]c1c(C)nccc12`: the inhibition result in the assay listed under Sus scrofa [4] and in the assay filed under Sus scrofa [5] was “Active” throughout.

`Oc1ccc2c(c1)[nH]c1ccccc12` showed an inhibition at 60 µM with HeLa [1] below 50%.

On to `Cc1ccc2[nH]c3ccc(C(F)(F)F)cc3c2c1`, for which the inhibition at 60 µM with HeLa [1] is below 50%. Also, the IC50 in assay [3] was determined as 8.8 µM.

In turn, `CC(C)(C)c1ccc2c(c1)[nH]c1cc(C(F)(F)F)ccc12` yielded an inhibition at 60 µM in the assay on HeLa [1] below 50%. Further, it took 1.4 µM to reach half-maximal inhibition in assay [3] (IC50).

In the case of `FC(F)(F)Oc1ccc2c(c1)[nH]c1ccccc12`, the IC50 in the assay with HeLa [2] is 29 µM; in assay [3], 0.51 µM.

Turning to `Cn1c2ccccc2c2ccc(C(F)(F)F)cc21`, the inhibition at 60 µM with HeLa [1] was below 50%. The IC50 in assay [3] came to 5.6 µM.

As to `CC(C)(C)c1ccc2[nH]c3ccccc3c2c1`, in the assay on HeLa [6], the Activity was 76%. The IC50 was determined as 6.5 µM in the assay with HeLa [2] and 0.24 µM in assay [3]. Further, the result in the assay with HeLa [7] was Active.

In the assay with HeLa [1], `O=Cc1ccc2c(c1)[nH]c1ccccc12` displayed an inhibition at 60 µM below 50%. Moreover, 13 µM corresponded to half-maximal inhibition in assay [3] (IC50).

For the molecule `CC(C)(C)c1cccc2c1[nH]c1ccccc12`, the IC50 in the assay with HeLa [2] was determined as 41 µM; in assay [3], 14 µM.

For `Cc1ccc2c(c1)[nH]c1ccc(C(F)(F)F)cc12`, the 50% inhibitory concentration (IC50) is 35 µM with HeLa [2] and 11 µM in assay [3].

As for `CC(C)(C)c1ccc2c(c1)[nH]c1ccc(C(=O)O)cc12`, in the assay with HeLa [1], the inhibition at 60 µM was below 50%. The IC50 in assay [3] stood at 11 µM.

As to `COC(=O)c1ccc2[nH]c3cc(C(C)(C)C)ccc3c2c1`, the inhibition at 60 µM in the assay on HeLa [1] was below 50%. The IC50 in assay [3] worked out at 0.39 µM.

As for `CCc1ccc2c(c1)[nH]c1ccccc12`, the inhibition at 60 µM with HeLa [1] is below 50%. The same molecule had an IC50 in assay [3] of 2.8 µM.

As to `FC(F)c1ccc2c(c1)[nH]c1ccccc12`, the IC50 in the assay with HeLa [2] was 46 µM; in assay [3] it was 0.87 µM.

In the assay on HeLa [1], `c1ccc2c(c1)ccc1c3ccccc3[nH]c21` had an inhibition at 60 µM below 50%. This molecule displayed an IC50 in assay [3] of 4.6 µM.

In turn, `O=Cc1ccc2[nH]c3ccccc3c2c1` had an inhibition at 60 µM in the assay with HeLa [1] below 50%. The molecule also yielded an IC50 in assay [3] of 17 µM.

For the molecule `Cc1ccc2c(c1)[nH]c1ccc(F)cc12`, in the assay with HeLa [1], the inhibition at 60 µM is below 50%. Moreover, the IC50 in assay [3] was found to be 7.5 µM.
